From the EternaBench riboswitch data come the findings set out here.

The test system of the data set is MS2 coat protein. Kind of data set: apparent Kd, MS2 coat protein; higher = weaker binding; RNA-MaP array; FMN 200 µM where present. Summed up: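 Binding was read on Illumina sequencing-chip clusters where stalled E. coli RNA polymerase had transcribed each design. A titration of SNAP-549-labelled MS2 coat protein began at 0.7 or 1.5 nM and doubled to 3 µM, once without ligand and once with constant ligand, in 100 mM Tris-HCl pH 7.5, 80 mM KCl, 4 mM MgCl2, BSA, DTT, yeast tRNA and Tween-20. The apparent Kd is the median of filtered per-cluster binding-curve fits, based on green signal normalised to red-channel RNA signal and control-cluster median Fmax.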

The mark [1] stands for this setting: designed as: OFF switch for flavin mononucleotide, no ligand.
Where [2] appears, read: ligand present: flavin mononucleotide, designed as: OFF switch for flavin mononucleotide.
Where [3] appears, read: designed as: ON switch for flavin mononucleotide, no ligand.
[4] abbreviates: ligand present: flavin mononucleotide, designed as: ON switch for flavin mononucleotide.

For the sequence “GAGAAGGGAGGAUAUGCUGCUCGUCACUUGCGUGAUGAGUAGCAGAAGGCACAUGAGGAUCACCCAUGUAAAGG”, the apparent Kd (usually a dissociation constant that holds for the conditions of the assay) runs as follows: under setting [1], 84.2 nM; under setting [2], 29.4 nM.

With “UUUUGGCGGGCAGGAUAUACUAAGACAUGAGGAUCACCCAUGUACUUGCAAGAUGUCCGUGUCGAGUAGAAGGGCCAAGCUAUA”, the “apparent Kd” value by setting is: under setting [1], 4.97 nM; under setting [2], 7.8 nM.

Turning to “GUCAGCUCGUGAGGAUAUACAACACUGCAUCGGCAGUGUAUUAAGAUCACAUGAGGAUCACCCAUGUAGAAGGCACGAGCUGAU”, the “apparent Kd” value by setting is: under setting [1], 13 nM; under setting [2], 246 nM.

Consider “UUGGACGUCGUAGGAUAUGUAGGAUAUUCCUACAUGAGGAUCACCCAUGUUGACAUGGAAGAAGGACAGAAGGAUGAUGUCCAU”, for which the “apparent Kd” value worked out at 414 nM under setting [3] and 5.34 nM under setting [4].

Regarding “GCUUGUAGAGGAUAUACAAGGGCCUUAGCGGAUAACACCGCACAUGAGGAUCACCCAUGUAGAAGGCUACCACC”, the “apparent Kd” value under setting [1] stood at 16.8 nM and the “apparent Kd” value under setting [2] was 94.1 nM.

For the sequence “UGAUCUAUGUAGAAGGCCCAUAUCUAUAUUUAGGGAGGAUAUACAUGAGGAUCACCCAUGUAUAGAGCUAGUGGACUAGUCACC”, the “apparent Kd” value amounted to 20.9 nM under setting [1] and 47.1 nM under setting [2].

For “AAGAUGCGGAUAGGAUAUGGAAAGAAGGAAAGACCAGAAGGAUUGGUCAUAUAACAUGAGGAUCACCCAUGUAUAUGUUGUGAA”, the “apparent Kd” value reads like this: under setting [1], 17.8 nM; under setting [2], 17.7 nM.

For “CCUAUUAGAAAAUAGACGAAGUGGCCAGAAGGUGAAUGCCACAUGAGGAUCACCCAUGUUUCGAUCAAGGAUAUGGUUUCUCAC”, the “apparent Kd” value was found to be 630 nM under setting [3] and 203 nM under setting [4].

Regarding “CCUUGUAUUGAGGAUAUGCGCCGGCUCGCUGGCGCAGAAGGCGGCACAUGAGGAUCACCCAUGUCAGUUCGCGA”, the “apparent Kd” value was 9.34 nM under setting [1] and 12 nM under setting [2].

Regarding “AUAGGAUUGCGAGGAUAUUAGCGCGGGCCUUCAGACUUACGAAAUGACAUGAGGAUCACCCAUGUUAAGAAGGCGCAUCAAAUG”, the “apparent Kd” value reads like this: under setting [1], 6.58 nM; under setting [2], 58.3 nM.

Regarding “UUUUUAUAAUAGAAGGAGGACUUCAUGAGGAUCACCCAUGUGUUAGUACUUAGGAUAUGUAAUAACAUGAGGAUCACCCAUGUC”, the “apparent Kd” value reads like this: under setting [3], 45.3 nM; under setting [4], 45.7 nM.

“UCCGCUAUCUAGAAGGAUAUGCGUAUAUAAACAUGAGGAUCACCCAUGUACCGGCGAAAACCGGUGCAGAAGGUUUAGCUAGUGA”: the “apparent Kd” value stood at 431 nM under setting [3] and 65.7 nM under setting [4].

Take “GUACAGUAGUGAGGAUAUACGAGAUCGAUAGAUCGGCGAUCCAUAUAUACAUGAGGAUCACCCAUGUAGAAGGCACUUCUGUAC”: the “apparent Kd” value is, setting by setting: under setting [1], 7.7 nM; under setting [2], 104 nM.

Regarding “UCUGCCGCCGUGAGGAUAUGCCCAAAGAAAAGCGGGCAGAAGGCACAUGAGGAUCACCCAUGUCCCGCGGUUUU”, the “apparent Kd” value under setting [1] was 18 nM and the “apparent Kd” value under setting [2] amounted to 38.4 nM.

On to “AAUAUGAGCUGGAAUAAAACCUGAACAUGAGGAUCACCCAUGUAGGAUAUCAGCACGAUAAGUGCUGAGAAGGACAACCAGCUC”, for which the “apparent Kd” value reads like this: under setting [1], 14 nM; under setting [2], 14.6 nM.

As for “CGAUGAGGUGUGAGGAUAUCGUGUUCGAAAGAACGUGAGAAGGCACAUGAGGAUCACCCAUGUCAACCUUGUCG”, the “apparent Kd” value is, setting by setting: under setting [1], 17.3 nM; under setting [2], 15.6 nM.

Regarding “AAAAAACAUGAGGAUCACCCAUGUCUUUUGACAUGAGGAUAUGUACAGACUUCGGUCUGUACAGAAGGCAUGUCUU”, the “apparent Kd” value is, setting by setting: under setting [3], 41.4 nM; under setting [4], 17.1 nM.

For the sequence “AAUCCACAUGAGGAUCACCCAUGUCAGGAUAUCGCGCGCGCGUUUUCGGUCUCGCGCGCGAGAAGGGACGGCUG”, the “apparent Kd” value by setting is: under setting [1], 24 nM; under setting [2], 48.2 nM.

As to “GAGCUAUGAGGAUAUGCAUAGAUACGGAUUCGUGUAGUACUACAUGAGGAUCACCCAUGUAGAAGGCGUGGCAG”, the “apparent Kd” value under setting [1] was 14.3 nM and the “apparent Kd” value under setting [2] came to 15.9 nM.

As to “GUCAGACGAGGAUAUAGAUUUAAGUACAUGAGGAUCACCCAUGUACACAUGUAUUUAGAUUUAGAAGGCGUCUGAC”, the “apparent Kd” value under setting [1] worked out at 594 nM and the “apparent Kd” value under setting [2] came to 700 nM.

For “UCAUAUAUACAAGGAUAUCAAUUAUUUACACAUCCUACAUGAGGAUCACCCAUGUUUUAAUAUAUUGAGAAGGUGUAAUGUCGG”, the “apparent Kd” value runs as follows: under setting [3], 24.9 nM; under setting [4], 31.9 nM.

“GUCCUACAUGAGGAUCACCCAUGUGAGGAUAUGUGGUUAGCUGCUAGGUAGUUAGUAUGCAGAAGGUACGUGAU”: the “apparent Kd” value was found to be 40.4 nM under setting [1] and 41.9 nM under setting [2].

In the case of “CAUGAUUGGGAAGGAUAUUGACCUAGUUAGUGCCGAGAAGGUCCCUUUCACAUGAGGAUCACCCAUGUGAGACUGGUGUUCGAG”, the “apparent Kd” value under setting [1] was determined as 26.5 nM and the “apparent Kd” value under setting [2] was 50.4 nM.

In the case of “GUGAAGGUAGGAUAUACGAUAAUAUAGGGUAGAUAUAUAACACAUGAGGAUCACCCAUGUAGAAGGACCAAGUG”, the “apparent Kd” value runs as follows: under setting [1], 46.3 nM; under setting [2], 110 nM.

“AUGUUAUAUGAAGGAUAUACUUAACAUGAGGAUCACCCAUGUGGUGUUGUGAGUGAGUGAGUUUAGUAGAAGGUCAAUUCUUUU”: the “apparent Kd” value under setting [1] was 256 nM and the “apparent Kd” value under setting [2] worked out at 263 nM.

Take “UUGGACGUCGUAGGAUAUGUAGGAUAUUCCUACAUGAGGAUCACCCAUGUUGACAUGCAAGAAGGACAGAAGGACGAUGUCCAU”: the “apparent Kd” value turned out to be 240 nM under setting [3] and 6.54 nM under setting [4].

Take “AUUGUUUAUGUAGGAUAUGCCUGGCGUGCCUUUGCAGAAGGACAUGAGGAUCACCCAUGUAUUGCGGUCUGCGUUCAGAUCGCA”: the “apparent Kd” value stood at 33.2 nM under setting [1] and 44.3 nM under setting [2].

For “AUUCCCAACCAGAAGGACAUGAGGAUCACCCAUGUAGGAUAUGGGUGGGCGACCCGAACUUGGACGAAAUCGCAAUUCUCACAC”, the “apparent Kd” value runs as follows: under setting [3], 57.8 nM; under setting [4], 10.4 nM.

In the case of “AGUCAUACAGGAUAUACAUGAGGAUCACCCAUGUAUAUCCAAAAUGGGUGAUCCUCAUGUAGAAGGGUAUGACA”, the “apparent Kd” value was found to be 10.3 nM under setting [1] and 10.5 nM under setting [2].

Regarding “GGGUAACAUGAGGAUCACCCAUGUGAGGAUAUCCUAGGGAUGGAAGCCCGGCCAACCAGGAGAAGGUACUAAAG”, the “apparent Kd” value is, setting by setting: under setting [1], 83.2 nM; under setting [2], 89.7 nM.

Consider “GGAGACCUCAUAGGAUAUGCUGGACUUUGUCCAGCAGAAGGGUGAAAACAUGAGGAUCACCCAUGUAUGGUCUCCAAAUUUAAU”, for which the “apparent Kd” value is 992 nM under setting [3] and 327 nM under setting [4].

Take “UUUCAGCAAGGAUAUACGGGCUGUGCUUUUCAUUUCUUACAACAUGAGGAUCACCCAUGUAGAAGGUGCAUCUU”: the “apparent Kd” value by setting is: under setting [1], 72.5 nM; under setting [2], 111 nM.

Consider “GGUCCAUCAUGAGGAUAUGGCACCUUAUUGGUGCCAGAAGGCAUGUCUAUAGACAUGAGGAUCACCCAUGUAAUAAAAUGGACC”, for which the “apparent Kd” value is 571 nM under setting [3] and 61.5 nM under setting [4].

For “CCGGAAUUGCAGGAUAUAGGAGUCGAUAGACACCUAGAAGGGCAGACAUGAGGAUCACCCAUGUGUCCUACCGG”, the “apparent Kd” value is, setting by setting: under setting [1], 18.6 nM; under setting [2], 31.2 nM.

Take “CCUAGUUGGUAAGGAUAUCCUACACUGUUCUGACCCGUGCAAGCUACAUGAGGAUCACCCAUGUGGGAGAAGGUGCGUCGACGC”: the “apparent Kd” value is, setting by setting: under setting [1], 24 nM; under setting [2], 24.9 nM.

Regarding “UAAAAUAGUGUGAGGAUAUGCUGGUCCUUGGAUCAGCAGAAGGCACAUGAGGAUCACCCAUGUAGUUAAUUUUA”, the “apparent Kd” value came to 40.5 nM under setting [1] and 218 nM under setting [2].

Take “CUGGUUCUCGUAGGAUAUGUAGGAUAUGCCUACAUGAGGAUCACCCAUGUUCGCAUGGCAGAAGGACAGAAGGACGAUCACCAC”: the “apparent Kd” value by setting is: under setting [3], 323 nM; under setting [4], 20.7 nM.

For “UGAAGGUAAGGAUAUACAUGAGGAUCACCCAUGUUGUCAUUUCUGUCUGGGCAGGCAUGUAGAAGGUACCUACA”, the “apparent Kd” value under setting [1] was 26.4 nM and the “apparent Kd” value under setting [2] is 87.3 nM.

For “AUAAGCAUUUAUGUGUGCGUAGCACAGGAUAUGCUCCGCGCACAUGAGGAUCACCCAUGUUCGCAGCAGAAGGGUGCAUGCGUU”, the “apparent Kd” value by setting is: under setting [3], 330 nM; under setting [4], 61.5 nM.

For “GCGGUUACGGUUGGCACUUAGCGAGAGGAUAUGGUAAGCUGGACAUGAGGAUCACCCAUGUACUAUCAGAAGGCUCGAGCACGC”, the “apparent Kd” value under setting [3] worked out at 7.94 nM and the “apparent Kd” value under setting [4] came out at 9.15 nM.

In the case of “UGGUACUAGGGAGGAUAUGGGAAGAUACAUGAGGAUCACCCAUGUUUAAGAAUGCCGAGAGGCAACUAGAAGGCCCGAGUACCU”, the “apparent Kd” value reads like this: under setting [3], 456 nM; under setting [4], 21.6 nM.

On to “GGAUAGGACAGAGGAUAUACAGAUAGGAUCUACUAUCAAACAGUCCUAACAUGAGGAUCACCCAUGUAGAAGGCUGUCCUAUCG”, for which the “apparent Kd” value under setting [1] is 21.7 nM and the “apparent Kd” value under setting [2] was determined as 80.3 nM.

Turning to “AAUAUGAGCUGGAAUAAACUCAAAACAUGAGGAUCACCCAUGUAGGAUAUCAGCACGAUAAGUGCUGAGAAGGACAACCAGCUC”, the “apparent Kd” value runs as follows: under setting [1], 13.8 nM; under setting [2], 15.5 nM.

Regarding “AUGCUAGUGUGAGGAUAUUAACAUGAGGAUCACCCAUGUUGGAAGUACACGACAUGAGGUACAUUUAAGAAGGUACAUUAGCAU”, the “apparent Kd” value came to 145 nM under setting [1] and 161 nM under setting [2].

As to “GGAUAGGACAGAGGAUAUACGUGCUAGAGAUACUAGCAAAAUUUCCUCACAUGAGGAUCACCCAUGUAGAAGGCUGUCCUUUCG”, the “apparent Kd” value came out at 17.9 nM under setting [1] and 473 nM under setting [2].

As for “UGUCUCAGAGGAUAUACAGGUGUAGAUCCUUUAGACCCUUGACAUGAGGAUCACCCAUGUAGAAGGCUGCAGAC”, the “apparent Kd” value runs as follows: under setting [1], 69.4 nM; under setting [2], 26.4 nM.

For the sequence “GGUUGGCGAGGAUAUACAUGAGGAUCACCCAUGUGGUCCUGUGGCUGAUCUUGCCUUUGUAGAAGGCGCGGAUC”, the “apparent Kd” value reads like this: under setting [1], 49.7 nM; under setting [2], 53.6 nM.

For “GGACGUCACAUUAACAUGAGGAUCACCCAUGUCUCUAGACAUGAGGAUAUGGAUCCUAAUUGGAUCCAGAAGGCAUGGACGUCC”, the “apparent Kd” value was determined as 1030 nM under setting [3] and 143 nM under setting [4].
